Laboratory results reported in paper PMC7330163 (Pharmacology Research & Perspectives, 2020).

Experiments:
Cyp2c12 = assay: Taqman mRNA upregulation in rat liver; type: in vivo, Sprague-Dawley rat; conditions: either sex
[1] = Toxicokinetics of the 4-week toxicity study in rat; type: in vivo, Sprague-Dawley rat; conditions: for AUC0‐24 h (day 8/28): day 28
Cyp2c6 = assay: Taqman mRNA upregulation in rat liver, 8-day mechanistic follow-up study; type: in vivo, Sprague-Dawley rat; conditions: male rats, 8-day follow-up study, relative to vehicle control
Method in brief: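 Male Sprague-Dawley rats (n = 4) were given 0, 5, 15 or 50 mg/kg daily for 8 days as a suspension in modified gelatine. Liver transcripts were normalised to 18S and to vehicle-treated rats by the ΔΔCT method; fold = 2−ΔΔCT.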

Cyp2c11 = assay: Taqman mRNA upregulation in rat liver, 4-week toxicity study; type: in vivo, Sprague-Dawley rat; conditions: male rats; for Upregulation of Cyp2c11 mRNA: 4-week study, relative to vehicle control
Method in brief: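 Livers came from satellite-group rats of both sexes (n = 5–6) in the 4-week study, dosed once daily at 0, 50, 150, 450 or 1500 mg/kg in modified gelatine. Transcripts quantified by comparative Ct, normalised to 18S and to vehicle-treated controls; fold change = 2−ΔΔCT.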

[2] = Single-dose oral pharmacokinetics in rat; type: in vivo; conditions: Sprague-Dawley, plasma
[3] = Single-dose intravenous pharmacokinetics in dog; type: in vivo, Beagle dog; conditions: male, plasma
Method in brief: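 Three male Beagles in a cross-over design with 7-day wash-out between dosing events. The intravenous solution was PEG400/N-methylpyrrolidone/50 mmol/L TRIS-HCl pH 8.3 (1:1:2 v/v/v). Plasma stored at −20°C. T1/2 = ln(2)/λz; AUC by log-linear trapezoidal rule.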

[4] = Single-dose oral pharmacokinetics in dog; type: in vivo; conditions: male, Beagle, plasma
[5] = biological target: T1, human pregnane X receptor (Homo sapiens, UniProt O75469); assay: PXR reporter-gene assay in green monkey kidney CV-1 cells; type: cell-based
T1 sequence (O75469 1-434): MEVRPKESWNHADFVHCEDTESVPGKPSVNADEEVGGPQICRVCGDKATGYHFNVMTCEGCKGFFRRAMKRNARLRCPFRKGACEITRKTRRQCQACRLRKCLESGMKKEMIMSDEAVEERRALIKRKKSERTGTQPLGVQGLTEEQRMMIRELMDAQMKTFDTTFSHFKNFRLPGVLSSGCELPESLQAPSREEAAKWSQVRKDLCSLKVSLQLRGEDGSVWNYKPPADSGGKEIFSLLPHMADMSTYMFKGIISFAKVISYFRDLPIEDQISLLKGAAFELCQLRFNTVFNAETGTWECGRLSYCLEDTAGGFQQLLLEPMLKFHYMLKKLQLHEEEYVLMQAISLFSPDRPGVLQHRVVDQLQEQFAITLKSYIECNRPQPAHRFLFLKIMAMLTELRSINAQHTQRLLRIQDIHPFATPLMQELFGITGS
Method in brief: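 CV-1 cells were grown 3 days in DMEM/F12 with charcoal-treated FBS, then seeded at 25 000/well and lipofected with hPXR expression vector (0.1 ng), CYP3A4-luciferase reporter (20 ng) and β-galactosidase vector (60 ng). After 24 h, cells were treated 24 h in triplicate with 0.03–30 µmol/L test compound or rifampicin in delipidated charcoal-treated FBS medium. Luciferase normalised to β-galactosidase, expressed as fold over DMSO.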

CYP2C9 = assay: Induction of P450 mRNA in human hepatocytes; type: cell-based; conditions: up to 10 µmol/L
Method in brief: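 Three human hepatocyte batches were cultured as monolayers and treated for 48–89 h with test compound, diluted 1000-fold from DMSO stock, or vehicle. Medium with fresh drug renewed every 24 h; rifampicin and omeprazole served as positive controls. CYP mRNA then measured.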

[6] = Plasma exposure in the 8-day mechanistic follow-up study in male rats; type: in vivo, Sprague-Dawley rat; conditions: for AUC: male, Sprague-Dawley, plasma, oral; for AUC / AUC0‐24 h (day 1) / AUC0‐24 h (day 8/28): rat; for AUC0‐24 h (day 1) / AUC0‐24 h (day 8/28): males, 8-day study
[7] = Toxicokinetics of the 4-week toxicity study in dog; type: in vivo, Beagle dog; conditions: for AUC0‐24 h (day 8/28): day 28

CCCNS(=O)(=O)Nc1ncnc(OCCOc2ncc(Br)cn2)c1-c1ccc(Br)cc1 [macitentan]
Induction of Cyp2c12 mRNA (Cyp2c12): No induction | AUC0‐24 h (day 1) ([1]; females, 50 mg/kg daily oral): 726 μg/mL"h | AUC0‐24 h (day 8/28) ([1]; females, 50 mg/kg daily oral): 490 μg/mL"h | AUC0‐24 h (day 1) ([1]; females, 150 mg/kg daily oral): 1160 μg/mL"h | AUC0‐24 h (day 8/28) ([1]; females, 150 mg/kg daily oral): 776 μg/mL"h | AUC0‐24 h (day 1) ([1]; females, 450 mg/kg daily oral): 1590 μg/mL"h | AUC0‐24 h (day 8/28) ([1]; females, 450 mg/kg daily oral): 1280 μg/mL"h | AUC0‐24 h (day 1) ([1]; females, 1500 mg/kg daily oral): 2500 μg/mL"h | AUC0‐24 h (day 8/28) ([1]; females, 1500 mg/kg daily oral): 1590 μg/mL"h | AUC0‐24 h (day 1) ([1]; males, 50 mg/kg daily oral): 213 μg/mL"h | AUC0‐24 h (day 8/28) ([1]; males, 50 mg/kg daily oral): 114 μg/mL"h | AUC0‐24 h (day 1) ([1]; males, 150 mg/kg daily oral): 382 μg/mL"h | AUC0‐24 h (day 8/28) ([1]; males, 150 mg/kg daily oral): 200 μg/mL"h | AUC0‐24 h (day 1) ([1]; males, 450 mg/kg daily oral): 595 μg/mL"h | AUC0‐24 h (day 8/28) ([1]; males, 450 mg/kg daily oral): 327 μg/mL"h | AUC0‐24 h (day 1) ([1]; males, 1500 mg/kg daily oral): 979 μg/mL"h | AUC0‐24 h (day 8/28) ([1]; males, 1500 mg/kg daily oral): 365 μg/mL"h | Upregulation of Cyp2c6 mRNA (Cyp2c6; 5 mg/kg daily): 1.92 ± 0.45 | Upregulation of Cyp2c6 mRNA (Cyp2c6; 15 mg/kg daily): 1.55 ± 1.21 | Upregulation of Cyp2c6 mRNA (Cyp2c6; 50 mg/kg daily): 3.08 ± 2.45 | increase of Cyp2c11 mRNA levels vs control (Cyp2c11; 450 mg/kg and 1500 mg/kg, 4 weeks): about 50% | Upregulation of Cyp2c11 mRNA (Cyp2c11; 450 mg/kg daily): 1.48 ± 0.48 | Upregulation of Cyp2c11 mRNA (Cyp2c11; 1500 mg/kg daily): 1.43 ± 0.55 | AUC ([2]; female, 3 mg/kg): 18400 ng·h/mL | Cmax ([2]; female, 3 mg/kg): 850 ng/mL | Tmax ([2]; female, 3 mg/kg): 8 h | bioavailability ([2]; female, 3 mg/kg): 62% | AUC ([2]; male, 3 mg/kg): 3240 ng·h/mL | Cmax ([2]; male, 3 mg/kg): 380 ng/mL | Tmax ([2]; male, 3 mg/kg): 6 h | bioavailability ([2]; male, 3 mg/kg): 53% | AUC ([2]; male, 30 mg/kg): 97400 ng·h/mL | Cmax ([2]; male, 30 mg/kg): 7300 ng/mL | Tmax ([2]; male, 30 mg/kg): 16 h | AUC ([3]; Beagle, 0.1 mg/kg): 320 ng·h/mL | Vd ([3]; Beagle, 0.1 mg/kg): 1.2 L/kg | clearance ([3]; Beagle, 0.1 mg/kg): 5.2 mL/min/kg | half-life ([3]; Beagle, 0.1 mg/kg): 3.9 h | AUC ([3]; Beagle, 0.3 mg/kg): 910 ng·h/mL | Vd ([3]; Beagle, 0.3 mg/kg): 1.1 L/kg | clearance ([3]; Beagle, 0.3 mg/kg): 5.7 mL/min/kg | half-life ([3]; Beagle, 0.3 mg/kg): 4.3 h | half-life ([3]; beagle): 3.9 to 4.3 h | AUC ([4]; 1 mg/kg): 2370 ng·h/mL | Cmax ([4]; 1 mg/kg): 410 ng/mL | Tmax ([4]; 1 mg/kg): 2 h | AUC ([4]; 10 mg/kg): 27500 ng·h/mL | bioavailability ([4]; 10 mg/kg): 86% | EC50 [5]: 1.2 µM | change in CYP2C9 mRNA expression (CYP2C9): No change | change in AUC0‐24h after 8 days treatment ([6]; male rats, 3 mg/kg): No change | AUC0‐24h (day 1) as percent of the AUC0‐24h (day 1) in the 4‐week study ([6]; male rats, 50 mg/kg, different macitentan batches (particle size)): 13% | AUC ([6]; 15 mg/kg): 20300 ng·h/mL | AUC ([6]; 50 mg/kg): 26800 ng·h/mL | AUC0‐24 h (day 1) ([6]; 3 mg/kg daily oral): 3.09 μg/mL"h | AUC0‐24 h (day 8/28) ([6]; 3 mg/kg daily oral): 3.05 μg/mL"h | AUC0‐24 h (day 1) ([6]; 15 mg/kg daily oral): 20.3 μg/mL"h | AUC0‐24 h (day 8/28) ([6]; 15 mg/kg daily oral): 12.3 μg/mL"h | AUC0‐24 h (day 1) ([6]; 50 mg/kg daily oral): 26.8 μg/mL"h | AUC0‐24 h (day 8/28) ([6]; 50 mg/kg daily oral): 16.8 μg/mL"h | increase in AUC0‐24h from 50 to 500 mg/kg ([7]; 4-week toxicity study): 5.1 fold | AUC ([7]; beagle, plasma, oral, 5 mg/kg): 17500 ng·h/mL | AUC0‐24 h (day 1) ([7]; females, 5 mg/kg daily oral): 11.6 μg/mL"h | AUC0‐24 h (day 8/28) ([7]; females, 5 mg/kg daily oral): 10.5 μg/mL"h | AUC0‐24 h (day 1) ([7]; females, 50 mg/kg daily oral): 94.8 μg/mL"h | AUC0‐24 h (day 8/28) ([7]; females, 50 mg/kg daily oral): 46.5 μg/mL"h | AUC0‐24 h (day 1) ([7]; females, 500 mg/kg daily oral): 504 μg/mL"h | AUC0‐24 h (day 8/28) ([7]; females, 500 mg/kg daily oral): 84.4 μg/mL"h | AUC0‐24 h (day 1) ([7]; males, 5 mg/kg daily oral): 17.5 μg/mL"h | AUC0‐24 h (day 8/28) ([7]; males, 5 mg/kg daily oral): 14.7 μg/mL"h | AUC0‐24 h (day 1) ([7]; males, 50 mg/kg daily oral): 134 μg/mL"h | AUC0‐24 h (day 8/28) ([7]; males, 50 mg/kg daily oral): 39.1 μg/mL"h | AUC0‐24 h (day 1) ([7]; males, 500 mg/kg daily oral): 692 μg/mL"h | AUC0‐24 h (day 8/28) ([7]; males, 500 mg/kg daily oral): 44.9 μg/mL"h
